The test system of data set [1] is THP-1. In words: Downregulation of HDAC6 mRNA expression in human THP1 cells at 100 uM after 24 hrs by RT-PCR method. The data set is classed as functional, cell-based. A digest of the protocol:
(§1)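 THP-1 cells in RPMI 1640 with 10% heat-inactivated FCS, 37 °C, 5% CO2. Seeded 2.0 × 10^6 cells per 3.5 cm dish and treated 24 h, at 1 mM for the 1 mM lines and 100 μM for the 100 μM lines. RNA extracted in TRIzol, then real-time RT-PCR normalized to 18S rRNA. Means ± SD of three independent experiments; ANOVA with Bonferroni post hoc.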

Data set [2] concerns THP-1. The data set is described as follows: Downregulation of HDAC5 mRNA expression in human THP1 cells at 100 uM after 24 hrs by RT-PCR method. The class given is functional, cell-based. A digest of the protocol: as §1
Data set [3] addresses Histone deacetylase 1 (Homo sapiens) (UniProt Q13547). In words: Upregulation of HDAC1 inhibition-mediated histone H4 acetylation-induced extracellular SOD expression in human THP1 cells at 100 uM after 12 hrs by chromatin immunoprecipitation method. The class given is cell-based. The procedure, abridged: (§2)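 THP-1 cells (5 × 10^6) treated 12 h, at 1 mM or 100 μM per line. Cross-linked with formaldehyde 5 min at room temperature and chromatin sonicated to 150–800 bp. Immunoprecipitated overnight on protein G beads and washed in RIPA I/II and TE. Eluted with RNase A and proteinase K. EC-SOD promoter binding expressed as % of input.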

Data set [4] shares this target. The data set is described as follows: Inhibition of HDAC1 in human THP1 cells assessed as increase in histone H4 acetylation level at 100 uM after 12 hrs by Western blot analysis relative to control. The data set is classed as cell-based. A digest of the protocol: (§3)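 THP-1 cells treated 12 h at the indicated concentrations. Acetylated histone H3 and H4 detected by Western blot (20 μg protein, 12% SDS-PAGE, PVDF, primary antibodies 1:1000). Histone loading checked by Coomassie staining.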
Background: In western blotting, separated proteins are transferred to a membrane and probed.

In data set [5] the test system is THP-1. The data set is described as follows: Cytotoxicity against human THP1 cells assessed as reduction in cell viability at 100 uM after 24 hrs by MTT assay. The class given is cell-based. The conditions noted are these: thp-1, 24 h. A digest of the protocol: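 THP-1 cells treated 24 h in 24-well plates; medium replaced with 10% FCS-RPMI 1640 containing 0.5 mg/mL MTT, 2 h at 37 °C, 5% CO2. Formazan dissolved in 2-propanol with 0.04 N HCl, read at 595 nm (reference 655 nm). Mean ± SD, n = 3.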
(Tetrazolium dyes change colour on reduction, which living cells bring about.)

The target of data set [6] is Histone deacetylase 1 (Homo sapiens) (UniProt Q13547). The data set is described as follows: Upregulation of HDAC1 inhibition-mediated histone H3 acetylation-induced extracellular SOD expression in human THP1 cells at 100 uM after 12 hrs by chromatin immunoprecipitation method. The class given is cell-based. The procedure, abridged:
as §2

For data set [7] the target is unchanged. The data set is described as follows: Inhibition of HDAC1 in human THP1 cells assessed as increase in histone H3 acetylation level at 50 uM after 12 hrs by Western blot analysis relative to control. The class given is cell-based. A digest of the protocol:
as §3

Data set [8] shares this target. In words: Inhibition of HDAC1 in human THP1 cells assessed as increase in histone H3 acetylation level at 100 uM after 12 hrs by Western blot analysis relative to control. The data set is classed as cell-based. The procedure, abridged:
as §3

The subject of data set [9] is THP-1. The data set is described as follows: Downregulation of HDAC2 mRNA expression in human THP1 cells at 100 uM after 24 hrs by RT-PCR method. The class given is functional, cell-based. A digest of the protocol:
as §1

For data set [10], the species on record is Homo sapiens. The data set is described as follows: Upregulation of HDAC1 inhibition/ERK signalling activation-mediated extracellular SOD mRNA expression in human THP1 cells at 1 to 10 uM incubated for 24 hrs by RT-PCR method. The class given is cell-based. A digest of the protocol: (§4)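 THP-1 cells treated 24 h at the indicated concentrations, or at 100 μM for the indicated times. EC-SOD mRNA measured by real-time RT-PCR normalized to 18S rRNA. Means ± SD of three independent experiments.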

For data set [11], the target named is Histone deacetylase 1 (Homo sapiens) (UniProt Q13547). The data set is described as follows: Inhibition of HDAC1 in human THP1 cells assessed as increase in histone H4 acetylation level at 50 uM after 12 hrs by Western blot analysis relative to control. The data set is classed as cell-based. A digest of the protocol: as §3
Histone deacetylase 1 (Homo sapiens), sequence (Q13547 whole entry, the tested form may be a part): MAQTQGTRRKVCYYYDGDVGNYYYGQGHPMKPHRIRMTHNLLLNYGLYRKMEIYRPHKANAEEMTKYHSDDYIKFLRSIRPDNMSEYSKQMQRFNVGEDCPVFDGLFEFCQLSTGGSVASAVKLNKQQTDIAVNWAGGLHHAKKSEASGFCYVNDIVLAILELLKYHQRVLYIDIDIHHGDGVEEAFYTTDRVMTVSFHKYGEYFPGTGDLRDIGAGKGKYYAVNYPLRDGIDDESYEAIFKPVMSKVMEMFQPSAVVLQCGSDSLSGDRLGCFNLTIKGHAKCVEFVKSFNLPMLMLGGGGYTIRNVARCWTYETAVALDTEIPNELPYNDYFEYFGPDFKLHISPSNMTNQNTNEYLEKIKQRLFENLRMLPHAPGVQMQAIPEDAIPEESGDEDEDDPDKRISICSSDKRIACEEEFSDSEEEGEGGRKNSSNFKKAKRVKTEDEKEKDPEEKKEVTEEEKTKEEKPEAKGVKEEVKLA
For data set [12], the species on record is Homo sapiens. The data set is described as follows: Upregulation of HDAC1 inhibition/ERK signalling activation-mediated extracellular SOD protein expression in human THP1 cells at 100 uM incubated for 24 hrs by ELISA. The data set is classed as cell-based. The procedure, abridged: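 THP-1 cells treated 24 h at 100 μM and collected in PBS. Cellular EC-SOD protein content measured by ELISA. Means ± SD of three independent experiments.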

The test system of data set [13] is THP-1. In words: Downregulation of HDAC1 mRNA expression in human THP1 cells at 100 uM after 24 hrs by RT-PCR method. The class given is functional, cell-based. The procedure, abridged: as §1
For data set [14], the species on record is Homo sapiens. In words: Induction of ERK phosphorylation in human THP1 cells at 50 to 100 uM incubated for 3 hrs by Western blot analysis. The class given is cell-based. A digest of the protocol:
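THP-1 cells treated 3 h at the indicated concentrations. Whole-cell extracts, 20 μg protein, run on 12% SDS-PAGE and transferred to PVDF. Blocked in 1% BSA/PBS. Probed with anti-phospho-ERK and anti-ERK (1:1000), then biotin-conjugated secondary (1:1000).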

For data set [15], the species on record is Homo sapiens. In words: Upregulation of HDAC1 inhibition/ERK signalling activation-mediated extracellular SOD mRNA expression in human THP1 cells at 100 uM after 24 hrs in presence of ERK inhibitor U0126 by RT-PCR method. The data set is classed as cell-based. A digest of the protocol: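 THP-1 cells pretreated 30 min with 5 μM U0126, then exposed to compound at 100 μM for 24 h. EC-SOD mRNA measured by real-time RT-PCR normalized to 18S rRNA.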

Data set [16] has as its system THP-1. The data set is described as follows: Upregulation of HDAC10 mRNA expression in human THP1 cells at 100 uM after 24 hrs by RT-PCR method. The class given is functional, cell-based. The procedure, abridged: as §1
For data set [17], the species on record is Homo sapiens. In words: Upregulation of HDAC1 inhibition/ERK signalling activation-mediated extracellular SOD mRNA expression in human THP1 cells at 100 uM by RT-PCR method. The note with it: TDE = time-dependent effect. The class given is cell-based. The procedure, abridged:
as §4

Data set [18] has as its system THP-1. The data set is described as follows: Upregulation of HDAC4 mRNA expression in human THP1 cells at 100 uM after 24 hrs by RT-PCR method. The data set is classed as functional, cell-based. A digest of the protocol: as §1
Data set [19] addresses Histone deacetylase 1 (Homo sapiens) (UniProt Q13547). The data set is described as follows: Inhibition of recombinant HDAC1 catalytic domain (unknown origin) using HDAC substrate at 100 uM preincubated for 1 hr followed by substrate addition measured after 30 mins by fluorescence assay relative to control. A digest of the protocol:
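Recombinant HDAC1 in assay buffer exposed to compound at 100 μM for 1 h. Fluorogenic HDAC substrate then added, 30 min at 37 °C in the dark. Developer added, 15 min at room temperature. Fluorescence read at ex 365 nm, em 410–460 nm, relative to untreated.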

Active and inactive are the calls of the source. The rule behind the calls is not given here.

As usually defined, the inhibition is the share of the control response that was lost under treatment. Consider `CCCCCCC(/C=C/C(=O)OCC)OO` (centres undefined), for which the result (in the data set with THP-1 [1]; in the data set on THP-1 [2]; in data set [3]; in [6]; with THP-1 [9]; in the data set listed under Homo sapiens [12]) was Active. Moreover, the result in the data set with THP-1 [13], in the data set listed under Homo sapiens [14], in the data set on THP-1 [16] and with THP-1 [18] was Active. Besides, the fold change (FC) in [4] is 3.77; in [7] it was 1.82; in data set [8] it was 4.27; in [11], 3.32. Besides, the Activity entry with THP-1 [5] is “Non-Toxic”; in the data set listed under Homo sapiens [17], “Tde”. Besides, the outcome in the data set filed under Homo sapiens [10] and in the data set filed under Homo sapiens [15] was inactive. Moreover, in data set [19], the inhibition turned out to be 50%.
